The list is not random: actives were taken first. Their share in the collection is about 2.1%.
thrombin 1536: human alpha-thrombin inhibitors, primary screen, counter-screen for coagulation protease inhibitor project, biochemical, 1536-well, fluorogenic AMC substrate; hit rate 0.26% among 220,000; AID 1046, 2008; Prothrombin (Homo sapiens), P00734; Boc-VPR-AMC fluorogenic substrate cleavage; inhibition, % at 5 µM;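 active means inhibition at or above 40%; inactive means inhibition below 40%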;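 further: 0% = enzyme with no compound and 100% = wells without enzyme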
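Assay system: human alpha-thrombin enzyme. Reagent: Boc-VPR-AMC substrate, 15 µM final. Compound dosing: one concentration per compound, 5 µM, with 0.2% DMSO. Incubation: room-temperature reaction. Technique: AMC fluorescence, 355/460 nm. Measure: % inhibition relative to enzyme controls and enzyme-free blanks.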
PGE2 EP2 inh: human EP2 receptor antagonists, primary screen, TR-FRET cAMP, C6 glioma cells; Prostaglandin E2 receptor EP2 subtype (Homo sapiens), P43116; C6 glioma cells expressing human EP2; cells stimulated with saturating PGE2; inhibition, % at 25 µM; hit rate 0.52% among 260,000;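 active means percent inhibition above 40 after rounding to a whole number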;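 further: rat C6 glioma host cells with rolipram phosphodiesterase inhibitor present; the protocol text gives 20 µM as final concentration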
Target sequence (P43116 whole entry, looked up): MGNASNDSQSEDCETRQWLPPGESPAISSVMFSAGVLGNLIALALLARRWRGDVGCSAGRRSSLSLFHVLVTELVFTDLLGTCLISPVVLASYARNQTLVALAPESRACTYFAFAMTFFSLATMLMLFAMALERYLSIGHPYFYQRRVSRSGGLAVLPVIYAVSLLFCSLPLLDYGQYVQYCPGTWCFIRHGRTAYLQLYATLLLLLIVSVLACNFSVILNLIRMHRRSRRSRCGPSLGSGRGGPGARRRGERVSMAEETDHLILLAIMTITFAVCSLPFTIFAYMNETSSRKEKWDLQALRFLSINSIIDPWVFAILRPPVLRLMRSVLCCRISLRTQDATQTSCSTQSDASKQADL
FXIa inh 1536: human FXIa protease inhibitors, primary screen, biochemical, 1536-well; hit rate 0.14% among 220,000; inhibition, % at 5 µM; AID 798, 2007; purified FXIa, Boc-Glu-Ala-Arg-AMC fluorogenic substrate;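 active means inhibition of at least 40%; inactive means inhibition below 40%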;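 further: fluorescence of freed AMC excited at 355 nm; 0% = enzyme without compound and 100% = no enzyme blank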
KLK5 inh: human KLK5 protease inhibitors, primary screen, biochemical, 1536-well; inhibition, % at 5 µM; recombinant hK5, fluorogenic AMC substrate cleavage; hit rate 0.59% among 210,000;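 active means inhibition of 40% or more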;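 further: 0% = enzyme controls without compound and 100% = no-enzyme blanks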
Target sequence (Q9Y337 67-293 limits assumed): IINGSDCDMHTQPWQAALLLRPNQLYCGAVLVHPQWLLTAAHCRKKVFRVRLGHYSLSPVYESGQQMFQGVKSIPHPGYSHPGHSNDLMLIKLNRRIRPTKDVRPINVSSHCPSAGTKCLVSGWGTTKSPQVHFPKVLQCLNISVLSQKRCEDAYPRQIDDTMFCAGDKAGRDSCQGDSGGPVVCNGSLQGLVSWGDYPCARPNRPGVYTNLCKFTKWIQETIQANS
EP2 modulator: EP2 receptor modulators, cAMP readout, primary screen, cell-based, HTRF cAMP, PGE2 stimulation; AID 940, 2007; induction, % at 25 µM; EP2-expressing cells, cAMP HTRF FRET, PGE2 co-stimulation; hit rate 0.83% among 260,000;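 active means compounds whose cAMP rise, as percent of the full-agonist control response, exceeds 60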;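 further: rat C6 glioma line stably carrying human EP2 under a CMV promoter; the protocol text gives 20 µM as final concentration; 100% = response of wells given 1 µM PGE2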
FXIIa inh: human FXIIa protease inhibitors, primary screen, biochemical, 1536-well; Coagulation factor XII (Homo sapiens), P00748; purified FXIIa, Boc-QGR-AMC fluorogenic substrate, 2 h; inhibition, % at 5 µM; hit rate 0.3% among 220,000; AID 800, 2007; in the data active means inhibition above about 40%;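 further: 0% = enzyme with no compound and 100% = blank without enzyme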
An asterisk follows results filed as active; ! = a repeat was not active.

How did COc1ccc(NC(=O)CSc2nnnn2-c2ccc(C)cc2)c(OC)c1 do in these assays?
PGE2 EP2 inh: 7; EP2 modulator: -48

Results for CC1(C)CC(=O)CC(=NCC(=O)O)C1 ?
thrombin 1536: 0; PGE2 EP2 inh: 6; FXIa inh 1536: -7; KLK5 inh: 128*; EP2 modulator: 28; FXIIa inh: -2

How did Cc1c(OCC(=O)Nc2ccccc2Cl)ccc2c3c(c(=O)oc12)CCC3 do in these assays?
PGE2 EP2 inh: 11; EP2 modulator: 4

Results for COc1ccc(C(=O)C[N+]2=C(C)c3cccn3CC2)cc1 ?
PGE2 EP2 inh: 7; EP2 modulator: -6

Results for O=C(CCC1CCCN(C(=O)C2(c3ccccc3)CC2)C1)N1CCN(c2ccccn2)CC1 (stereo unspecified) ?
thrombin 1536: 96*; PGE2 EP2 inh: 11; FXIa inh 1536: -4; KLK5 inh: 0; EP2 modulator: 5; FXIIa inh: 9

Results for COc1ccc(N2C(=O)C(Cl)=C(N3CCCC(C)C3)C2=O)cc1 (stereo unspecified) ?
thrombin 1536: 4; PGE2 EP2 inh: 10; FXIa inh 1536: 44*; KLK5 inh: 2; EP2 modulator: 44; FXIIa inh: 57*

How did CN1CCN(CCCN2c3ccccc3Sc3ccc(C(F)(F)F)cc32)CC1 do in these assays?
thrombin 1536: -1; PGE2 EP2 inh: 41*!; FXIa inh 1536: 6; KLK5 inh: -16; EP2 modulator: -21; FXIIa inh: 11

How did CCCCOCCCNC(=O)C1CCCCC1 do in these assays?
thrombin 1536: 13; PGE2 EP2 inh: 12; FXIa inh 1536: 7; KLK5 inh: 41*; EP2 modulator: -2; FXIIa inh: 10

Results for NC(=O)NC(c1ccccc1)c1cccc2ccccc12 (stereo unspecified) ?
thrombin 1536: -3; PGE2 EP2 inh: -4; FXIa inh 1536: 2; KLK5 inh: -5; EP2 modulator: 13; FXIIa inh: 12

Results for CCSc1cc(N2CCCC2)nc(-c2ccccc2)n1 ?
thrombin 1536: 3; PGE2 EP2 inh: 7; FXIa inh 1536: 6; KLK5 inh: 7; EP2 modulator: 64*; FXIIa inh: 15

What do the screens show for `CC1=CC(C)(C)n2c(O)c(N=NC(N)=S)c3c(C)ccc1c32`?
thrombin 1536: 7; PGE2 EP2 inh: 23; FXIa inh 1536: 13; KLK5 inh: -9; EP2 modulator: 17; FXIIa inh: 4

How did CO[C@@H]1/C=C\O[C@]2(C)Oc3c(C)c(O)c4c(O)c(cc(O)c4c3C2=O)NC(=O)C(C)=C/C=C\[C@H](C)[C@@H](O)[C@H](C)[C@H](O)[C@H](C)[C@H](OC(C)=O)[C@@H]1C do in these assays?
PGE2 EP2 inh: 45*; EP2 modulator: 38

Results for CCN(CC)CCCN(Cc1cc2cc(OC)ccc2[nH]c1=O)C(=S)NC ?
PGE2 EP2 inh: 6; EP2 modulator: -41

Results for c1ccc(-c2n[nH]c3c2CCC3)cc1 ?
thrombin 1536: 12; PGE2 EP2 inh: 12; FXIa inh 1536: 8; KLK5 inh: 51*; EP2 modulator: 12; FXIIa inh: 20

What do the screens show for `O=C(NC1CCCCC1)N1CCN(C(=O)NC2CCCCC2)CC1`?
PGE2 EP2 inh: 15; EP2 modulator: -4

How did CCOC(=O)CSc1nc(C2CCCCC2)nc2ccccc12 do in these assays?
PGE2 EP2 inh: 10; EP2 modulator: 66*

Results for Fc1ccc(Nc2ccc3ccccc3n2)c(F)c1 ?
thrombin 1536: 36; PGE2 EP2 inh: 3; FXIa inh 1536: 104*; KLK5 inh: 47*; EP2 modulator: -38; FXIIa inh: 36

How did COc1ccc(-n2c(SCC(=O)Nc3ccc(C)cc3)nnc2-c2cccnc2)cc1 do in these assays?
PGE2 EP2 inh: 7; EP2 modulator: 4

What do the screens show for `Cn1c(N)nc2c(nc(OCc3ccccc3)n2[C@H]2O[C@H](CO)[C@@H](O)[C@@H]2O)c1=O`?
PGE2 EP2 inh: 57*; EP2 modulator: 25

What do the screens show for `O=c1[nH]c2cc3c(cc2cc1C(c1nnnn1C1CCCC1)N1CCCCCC1)OCCO3` (stereo unspecified)?
PGE2 EP2 inh: 22; EP2 modulator: 81*

How did COc1ccccc1N(C(=O)c1cncc(Br)c1)c1nc(-c2ccc(C)cc2)cs1 do in these assays?
thrombin 1536: 0; PGE2 EP2 inh: 6; FXIa inh 1536: 8; KLK5 inh: -11; EP2 modulator: 64*; FXIIa inh: 7

Results for Cn1cc(C(=O)NCc2cccnc2)c(=O)c2cc(S(=O)(=O)N3CCCCCC3)ccc21 ?
thrombin 1536: 12; PGE2 EP2 inh: 6; FXIa inh 1536: 0; KLK5 inh: 2; EP2 modulator: 9; FXIIa inh: 11

How did CCCOc1ccc(C(=O)Nc2sc(C)c(C)c2C#N)cc1 do in these assays?
PGE2 EP2 inh: 13; EP2 modulator: 2

Results for Cc1cc(C)c2[nH]c(=O)c(C(c3nnnn3Cc3ccc(F)cc3)N3CCCCCC3)cc2c1 (stereo unspecified) ?
PGE2 EP2 inh: 13; EP2 modulator: 69*

Results for CCOc1ccc2[nH]c(=O)c(C(c3nnnn3C3CCCC3)N3CCCc4ccccc43)cc2c1 (stereo unspecified) ?
PGE2 EP2 inh: 10; EP2 modulator: 74*

How did COc1ccc(NC(=O)CCSc2ccc3ccccc3n2)cc1 do in these assays?
thrombin 1536: -4; PGE2 EP2 inh: 8; FXIa inh 1536: 6; KLK5 inh: -12; EP2 modulator: -30; FXIIa inh: 11

Results for Cc1nc2sc3c(c2c2nnc(SCc4cccnc4)n12)CCCC3 ?
PGE2 EP2 inh: 10; EP2 modulator: 50

What do the screens show for `COCCn1c(SCC(=O)NNC(=O)C2CCCCC2)nnc1-c1ccc(OC)cc1`?
PGE2 EP2 inh: 7; EP2 modulator: -5

How did CCOC(=O)CCCNC(=O)CCNC(=O)c1ccc(OC(C)C)cc1 do in these assays?
thrombin 1536: 22; PGE2 EP2 inh: 13; FXIa inh 1536: 13; KLK5 inh: 40*; EP2 modulator: 40; FXIIa inh: 16

Bioassay records deposited in PubChem by several laboratories.
